ChEMBL document CHEMBL3826920, “Solution-phase microwave assisted parallel synthesis, biological evaluation and in silico docking studies of N,N'-disubstituted thioureas derived from 3-chlorobenzoic acid” (Bioorg Med Chem, 2016)
pIC50: −log10 of the molar value.

How the values were obtained:
[1] = molecular target: Urease (Canavalia ensiformis) (UniProt P07374); assay: Inhibition of jack bean urease using urea as substrate assessed as reduction in ammonia production at 1 mM after 30 mins by indophenol method
NCI-H157 = assay: Growth inhibition of human NCI-H157 cells at 100 uM after 48 hrs by SRB assay; assay type: functional; conditions: NCI-H157, 48 h, read-out: GI
How it was run: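 H-157 cells seeded at 10⁴ cells per well and grown at 37 °C under 5% CO₂ to a monolayer within 24 h. Compound added, with a vincristine standard and a cells-plus-media blank, for 48 h. Cells fixed in 50% ice-cold TCA (4 °C, 1 h), washed 5× with PBS, stained with 0.4% w/v SRB in 1% acetic acid (30 min, RT), rinsed, and dye solubilized in 10 mM Tris base. A490 read minus A630 background; triplicate.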

Urease = Urease (Canavalia ensiformis, UniProt P07374); assay: Inhibition of jack bean urease using urea as substrate assessed as reduction in ammonia production after 30 mins by indophenol method
How it was run: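 Compounds were first screened, and those giving at least 50% inhibition went on to dose-response testing. For each, 7–9 serial dilutions were made in assay buffer, and curves were run under the same conditions as the initial screen.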

Sequence of Urease (P07374 whole entry): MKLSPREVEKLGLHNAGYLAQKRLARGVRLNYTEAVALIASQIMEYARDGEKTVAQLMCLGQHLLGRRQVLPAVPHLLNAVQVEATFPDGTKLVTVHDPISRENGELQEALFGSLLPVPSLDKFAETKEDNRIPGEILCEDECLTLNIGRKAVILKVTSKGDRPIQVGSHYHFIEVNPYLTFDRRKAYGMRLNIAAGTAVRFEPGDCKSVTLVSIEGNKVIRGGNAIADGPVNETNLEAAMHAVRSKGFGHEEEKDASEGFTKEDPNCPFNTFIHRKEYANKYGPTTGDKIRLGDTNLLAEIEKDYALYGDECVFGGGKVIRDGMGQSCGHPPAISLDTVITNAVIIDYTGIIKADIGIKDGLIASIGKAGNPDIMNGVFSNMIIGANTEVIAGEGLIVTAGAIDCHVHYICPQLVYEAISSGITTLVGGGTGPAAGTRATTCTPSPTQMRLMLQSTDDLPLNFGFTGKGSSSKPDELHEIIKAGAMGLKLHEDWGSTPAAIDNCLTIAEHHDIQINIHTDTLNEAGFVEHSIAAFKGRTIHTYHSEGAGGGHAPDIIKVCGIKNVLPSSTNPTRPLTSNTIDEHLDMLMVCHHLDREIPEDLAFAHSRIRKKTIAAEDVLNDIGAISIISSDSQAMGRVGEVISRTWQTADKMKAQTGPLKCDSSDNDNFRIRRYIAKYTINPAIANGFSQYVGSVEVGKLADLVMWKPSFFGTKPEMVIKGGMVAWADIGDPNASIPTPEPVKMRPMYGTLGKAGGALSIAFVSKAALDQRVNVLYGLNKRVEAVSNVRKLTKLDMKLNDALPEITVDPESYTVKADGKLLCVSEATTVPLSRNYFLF
Sequence of Urease (Canavalia ensiformis) (P07374 whole entry, looked up): as the sequence (P07374 whole entry) above

Row | inhibition [1] | Structure (SMILES) | inhibition of growth at 100 µM (NCI-H157) | pIC50 (Urease)
1 | 36.9% | CCCCc1ccc(NC(=S)NC(=O)c2cccc(Cl)c2)cc1 | 47.7% | 
2 |  | O=C(NC(=S)NC1CCCCC1)c1cccc(Cl)c1 | 48.5% | 4.84
3 |  | O=C(NC(=S)Nc1ccccc1[N+](=O)[O-])c1cccc(Cl)c1 | 36.4% | 5.07
4 |  | O=C(NC(=S)Nc1cccc(C(F)(F)F)c1)c1cccc(Cl)c1 | 48.9% | 5.54
5 |  | CN(C(=S)NC(=O)c1cccc(Cl)c1)c1ccccc1 | 45.1% | 4.76
6 |  | O=C(NC(=S)Nc1c(Cl)cc(Cl)cc1Cl)c1cccc(Cl)c1 | 60.9% | 5.44
7 |  | COc1ccccc1NC(=S)NC(=O)c1cccc(Cl)c1 | 42.8% | 5.42
8 | 27.4% | O=C(NC(=S)NCc1ccccc1Cl)c1cccc(Cl)c1 | 27.6% | 
9 | 27.9% | O=C(NC(=S)Nc1nc2ccccc2s1)c1cccc(Cl)c1 | 48.8% | 
10 | 21.7% | COc1cccc(NC(=S)NC(=O)c2cccc(Cl)c2)c1 | 42.2% | 
11 |  | O=C(NC(=S)Nc1c(Cl)cccc1Cl)c1cccc(Cl)c1 | 42.2% | 5.27
12 |  | O=C(NC(=S)Nc1ccc(C(F)(F)F)cc1)c1cccc(Cl)c1 | 44.6% | 5.15
13 |  | O=C(NC(=S)Nc1ccc(Cl)cc1)c1cccc(Cl)c1 | 52.6% | 4.93
14 |  | O=C(NC(=S)Nc1cccc(Br)c1)c1cccc(Cl)c1 | 32.4% | 4.70
15 |  | O=C(NC(=S)Nc1cc(Cl)cc(Cl)c1)c1cccc(Cl)c1 | 48.5% | 5.19
16 |  | CCc1cccc(CC)c1NC(=S)NC(=O)c1cccc(Cl)c1 | 41.2% | 4.90
17 |  | O=C(NC(=S)Nc1cccc(Cl)c1Cl)c1cccc(Cl)c1 | 50.7% | 5.72
18 |  | O=C(NC(=S)Nc1ccc(Br)cc1Br)c1cccc(Cl)c1 | 38.2% | 5.20
19 |  | CC[C@]1(O)C[C@H]2CN(CCc3c([nH]c4ccccc34)[C@@](C(=O)OC)(c3cc4c(cc3OC)N(C=O)[C@H]3[C@@](O)(C(=O)OC)[C@H](OC(C)=O)[C@]5(CC)C=CCN6CC[C@]43[C@@H]65)C2)C1 [VINCRISTINE] | 74.6% | 

Row | inhibition [1] | Structure (SMILES) | inhibition of growth at 100 µM (NCI-H157) | pIC50 (Urease)
20 |  | Cc1ccc(NC(=S)NC(=O)c2cccc(Cl)c2)cc1 | 39.4% | 4.91
21 |  | Cc1cccc(NC(=S)NC(=O)c2cccc(Cl)c2)c1C | 41.7% | 5.35
22 | 32.7% | O=C(NC(=S)Nc1c(Cl)c(Cl)cc(Cl)c1Cl)c1cccc(Cl)c1 | 45.5% | 
23 |  | O=C(NC(=S)NCc1ccccc1)c1cccc(Cl)c1 | 40.5% | 4.79
24 |  | O=C(NC(=S)Nc1ccccc1)c1cccc(Cl)c1 | 45.2% | 5.49
25 | 29.1% | O=C(NC(=S)Nc1cccc(Cl)c1)c1cccc(Cl)c1 | 52.9% | 
26 | 28.1% | O=C(NC(=S)Nc1ccc([N+](=O)[O-])cc1)c1cccc(Cl)c1 | 32.7% | 
27 |  | O=C(NC(=S)Nc1ncccn1)c1cccc(Cl)c1 | 57.2% | 5.68
28 | 25.7% | O=C(NC(=S)Nc1ccccc1Cl)c1cccc(Cl)c1 | 45.4% | 
29 |  | O=C(NC(=S)Nc1cc(Cl)c(Cl)cc1Cl)c1cccc(Cl)c1 | 43.3% | 5.13
30 | 37.1% | O=C(NC(=S)Nc1cccc2ccccc12)c1cccc(Cl)c1 | 42.2% | 
31 | 23.1% | O=C(NC(=S)Nc1ccc([N+](=O)[O-])cc1[N+](=O)[O-])c1cccc(Cl)c1 | 36.1% | 
32 | 36.7% | O=C(NC(=S)Nc1ccc(Cl)c(Cl)c1)c1cccc(Cl)c1 | 39.4% | 
33 |  | O=C(NC(=S)Nc1cc(Cl)ccc1Cl)c1cccc(Cl)c1 | 46.6% | 5.01
34 | 29.9% | O=C(NC(=S)N(C1CCCCC1)C1CCCCC1)c1cccc(Cl)c1 | 47.8% | 
35 |  | O=C(NC(=S)Nc1ccc(F)cc1)c1cccc(Cl)c1 |  | 5.54
36 |  | O=C(NC(=S)Nc1ccc(Cl)cc1Cl)c1cccc(Cl)c1 | 38.9% | 5.87
37 |  | Cc1cc(C)c(NC(=S)NC(=O)c2cccc(Cl)c2)c(C)c1 | 43.7% | 5.91
38 |  | O=C(NC(=S)Nc1ccccc1C(F)(F)F)c1cccc(Cl)c1 | 36.9% | 5.25
